The target of test [1] is GABA-A receptor; anion channel (Rattus norvegicus) (UniProt O09028+P15431+P18506+P18508+P19969+P20236+P23574+P23576+P28471+P28473+P30191+P62813+P63079+P63138+Q91ZM7+Q9ES14). Description: Ability to inhibit [35S]t-butyl-bicyclophosphorothionate binding by 50% to rat whole brain membrane. It counts as tissue-based. An outline of the steps:
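Male Wistar rat whole-brain membranes, washed with four freeze–thaw cycles. 100 ug membrane protein incubated with [35S]TBPS (2 nM final) in 20 mM KH2PO4/200 mM KCl, pH 7.4, containing GABA 600 nM final. Incubated 150 min at about 22 °C on shaker; vacuum filtration through GF/B filters; scintillation counting. Nonspecific binding with 200 uM picrotoxin. Reported as IC50, mean ± SEM.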

For test [2], the system named is Mus musculus. As to the kind of experiment: Loss of righting reflex following i.v. administration in mice. It counts as functional. Summed up:
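Male MF-1 mice in groups of eight given compound in saline iv via lateral tail vein over 10 s (10 mL/kg). Doses on a umol/kg scale, extra doses added to narrow range. Animals boxed separately; loss of righting reflex lasting ≥30 s scored. HD50 with 95% confidence limits by probit analysis.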

Test [3] has as its target T1, GABA-A receptor; alpha-1/beta-3/gamma-2 (Homo sapiens, UniProt P14867+P18507+P28472).
T1 sequence (P14867 whole entry): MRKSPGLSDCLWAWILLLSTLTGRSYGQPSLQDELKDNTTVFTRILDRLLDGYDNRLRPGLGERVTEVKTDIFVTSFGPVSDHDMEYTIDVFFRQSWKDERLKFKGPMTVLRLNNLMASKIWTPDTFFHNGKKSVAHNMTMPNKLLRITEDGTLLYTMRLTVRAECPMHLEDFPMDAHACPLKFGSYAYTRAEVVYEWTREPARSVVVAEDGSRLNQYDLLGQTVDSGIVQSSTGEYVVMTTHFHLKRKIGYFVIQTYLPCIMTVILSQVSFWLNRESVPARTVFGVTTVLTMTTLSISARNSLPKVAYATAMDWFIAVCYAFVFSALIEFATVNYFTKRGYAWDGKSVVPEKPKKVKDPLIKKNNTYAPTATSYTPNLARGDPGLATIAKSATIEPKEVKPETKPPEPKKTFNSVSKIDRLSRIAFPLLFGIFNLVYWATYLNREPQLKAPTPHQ
T1 sequence (P18507 whole entry): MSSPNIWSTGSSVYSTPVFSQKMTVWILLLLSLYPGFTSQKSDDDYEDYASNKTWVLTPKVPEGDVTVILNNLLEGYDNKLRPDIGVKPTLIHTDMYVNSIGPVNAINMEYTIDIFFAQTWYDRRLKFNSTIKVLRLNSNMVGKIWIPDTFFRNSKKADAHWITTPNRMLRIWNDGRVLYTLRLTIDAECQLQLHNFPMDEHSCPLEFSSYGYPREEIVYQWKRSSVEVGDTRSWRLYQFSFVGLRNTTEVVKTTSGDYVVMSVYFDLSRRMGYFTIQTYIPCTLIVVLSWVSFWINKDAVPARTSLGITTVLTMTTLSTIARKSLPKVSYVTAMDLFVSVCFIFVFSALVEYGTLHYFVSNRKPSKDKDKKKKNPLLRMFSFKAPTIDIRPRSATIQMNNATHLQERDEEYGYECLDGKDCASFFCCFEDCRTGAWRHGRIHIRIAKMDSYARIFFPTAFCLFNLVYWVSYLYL
T1 sequence (P28472 whole entry): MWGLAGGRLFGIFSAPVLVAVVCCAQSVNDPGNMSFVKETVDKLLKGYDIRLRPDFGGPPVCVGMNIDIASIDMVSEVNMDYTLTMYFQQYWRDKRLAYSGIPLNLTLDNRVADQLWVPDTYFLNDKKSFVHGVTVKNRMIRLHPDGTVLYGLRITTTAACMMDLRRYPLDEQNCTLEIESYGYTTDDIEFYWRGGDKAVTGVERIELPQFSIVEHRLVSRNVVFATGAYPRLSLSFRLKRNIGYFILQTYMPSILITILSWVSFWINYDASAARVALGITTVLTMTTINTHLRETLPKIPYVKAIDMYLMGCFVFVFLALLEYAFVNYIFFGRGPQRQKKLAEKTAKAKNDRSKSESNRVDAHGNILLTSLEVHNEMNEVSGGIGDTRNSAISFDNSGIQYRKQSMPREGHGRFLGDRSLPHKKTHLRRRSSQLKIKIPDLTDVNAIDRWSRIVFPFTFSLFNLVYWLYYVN
Description: GABA-modulatory action compound was evaluated on Oocytes expressing recombinant human alpha-1-beta-3-gamma-2L GABA A receptor at concentrations of >=100 micro<M. It counts as protein-complex assay. Summed up: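 Oocytes expressing human α1β3γ2L receptors, used 2–12 days after cRNA injection, were recorded with two electrodes at 18–22 °C. […] Compound was preapplied 30–60 s, then co-applied with EC10 GABA. Peak current was read manually; EC50 came from the fitted curve; mean ± s.e.mean.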

The target of test [4] is T1, GABA-A receptor; alpha-1/beta-3/gamma-2. As to the kind of experiment: GABA-mimetic action on Oocytes expressing human alpha-1-beta-3-gamma-2L GABA-A receptor subunits at >=100 uM.

Data on 21 molecules can be found in ChEMBL document CHEMBL1134654, “Alpha-amino acid phenolic ester derivatives: novel water-soluble general anesthetic agents which allosterically modulate GABA(A) receptors” (J Med Chem, 2001).

What is called EC50 is the concentration at which the effect is half-maximal.

Regarding `CCC(C(=O)Oc1c(OC)cc(C)cc1OC)N(CCOC)CCOC` (stereo not drawn), the TBPS IC50 in test [1] came out at 29.3 µM. This molecule also showed an HD50 in test [2] of 21.7 µmol/kg.

Take `COc1cccc(OC)c1OC(=O)[C@H](C)N1CCc2ccccc2C1`: in test [3], the EC50 was above 100 µM. Moreover, in test [1], the TBPS IC50 amounted to 23.8 µM. The same molecule returned an HD50 in test [2] of 82.6 µmol/kg.

In test [1], `COCCN(CCOC)C(C(=O)Oc1c(OC)cccc1OC)C(C)C` (stereo not drawn) yielded a TBPS IC50 above 10 µM. In test [2], this molecule returned an HD50 of 26.9 µmol/kg.

Regarding `COc1cccc(OC)c1C(=O)NCCN1CCc2ccccc2C1`, in test [1], the TBPS IC50 was above 100 µM. Besides, the HD50 in test [2] stood at 45.7 µmol/kg.

Consider `CC(C)c1cccc(C(C)C)c1O` [PROPOFOL], for which the EC50 in test [4] was 50 µM; in test [3] it was 4.1 µM.

`CCC(C(=O)Oc1c(OC)cc(C)cc1OC)N1CCOCC1` (stereo not drawn): the HD50 in test [2] is 68.1 µmol/kg.

Molecule `CCC(C(=O)Oc1c(OC)cccc1OC)N(CCOC)CCOC` (stereo not drawn) registered a TBPS IC50 in test [1] of 24.3 µM.

Regarding `CCCCC(C(=O)Oc1c(OC)cccc1OC)N(CCOC)CCOC` (stereo not drawn), the TBPS IC50 in test [1] was 1.6 µM. Besides, the HD50 in test [2] turned out to be 11 µmol/kg.

Turning to `COc1cccc(OC)c1OC(=O)[C@@H](C)N1CCOCC1.Cl`, the EC50 in test [3] was 198 µM. Further, the TBPS IC50 in test [1] is above 100 µM. In test [2], this molecule gave an HD50 of 85.9 µmol/kg.

In test [1], `CC[C@H](C(=O)Oc1c(OC)cccc1OC)N(CCOC)CCOC` had a TBPS IC50 of 7.4 µM.

For the molecule `COc1cccc(OC)c1C(=O)OCCN1CCc2ccccc2C1`, the TBPS IC50 in test [1] was above 30 µM. The HD50 in test [2] was 19 µmol/kg.

As for `CCC[C@H](C(=O)Oc1c(OC)cccc1OC)N(CCOC)CCOC`, the TBPS IC50 in test [1] is 3.2 µM. This molecule also gave an HD50 in test [2] of 7.3 µmol/kg.

`COc1cccc(OC)c1OC(=O)C(C)N1CCc2ccccc2C1` (stereo not drawn): the EC50 in test [3] is 5.5 µM. Moreover, the TBPS IC50 in test [1] was found to be 4.8 µM. The molecule further displayed an HD50 in test [2] of 33.2 µmol/kg.

In test [1], `CCCC(C(=O)Oc1c(OC)cccc1OC)N(CCOC)CCOC` (stereo not drawn) yielded a TBPS IC50 of 7.7 µM. The HD50 in test [2] was 12.4 µmol/kg.

Consider `COc1cccc(OC)c1OC(=O)C(c1ccccc1)N1CCOCC1` (stereo not drawn), for which, in test [1], the TBPS IC50 turned out to be 66 µM. The same molecule returned an HD50 in test [2] of 39.6 µmol/kg.

Consider `COc1cccc(OC)c1OC(=O)[C@@H](C)N1CCc2ccccc2C1`, for which, in test [3], the EC50 is 4.1 µM. Also, the TBPS IC50 in test [1] was found to be 3.3 µM. The HD50 in test [2] was found to be 20.7 µmol/kg.

As for `CC[C@H](C(=O)Oc1c(OC)cc(C)cc1OC)N(CCOC)CCOC` [ORG-24447], in test [3], the EC50 came out at 10 µM. The molecule also registered a TBPS IC50 in test [1] of 16 µM. Also, in test [2], the HD50 was determined as 18 µmol/kg.

Regarding `COc1cc(C)cc(OC)c1OC(=O)C(C)(C)N1CCOCC1`, the TBPS IC50 in test [1] is above 10 µM. The molecule also came in with an HD50 in test [2] of 53.8 µmol/kg.

Regarding `COc1cccc(OC)c1NC(=O)[C@@H](C)N1CCc2ccccc2C1`, the TBPS IC50 in test [1] is above 10 µM. The molecule also returned an HD50 in test [2] of 44.1 µmol/kg.

`CCC(C(=O)Oc1c(OC)cccc1OC)N1CCOCC1` (stereo not drawn) yielded a TBPS IC50 in test [1] above 10 µM. Also, in test [2], the HD50 is 38 µmol/kg.

On to `CC(C)c1cccc(C(C)C)c1OC(=O)CN1CCOCC1`, for which the HD50 in test [2] stood at 98.1 µmol/kg.
